Assay outcomes from PubChem.
Only some compounds are listed: those with a hit (about 1.4% of all), similar ones and a draw of the others.
CSN deneddyl inh: CSN deneddylation inhibition. Purified CSN, SCF-Nedd8-OG deneddylation, fluorescence polarization. inhibition, % at 12.5 µM. 360,000 tested, 0.38% active. AID 651999;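 active = pattern-corrected inhibition above about 35%, with an unprinted fluorescence ratio check between 0.5 and 1.5, limit read from the data, passing the limit was not always enough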
Target sequence (Q92905 whole entry, looked up, one chain of several): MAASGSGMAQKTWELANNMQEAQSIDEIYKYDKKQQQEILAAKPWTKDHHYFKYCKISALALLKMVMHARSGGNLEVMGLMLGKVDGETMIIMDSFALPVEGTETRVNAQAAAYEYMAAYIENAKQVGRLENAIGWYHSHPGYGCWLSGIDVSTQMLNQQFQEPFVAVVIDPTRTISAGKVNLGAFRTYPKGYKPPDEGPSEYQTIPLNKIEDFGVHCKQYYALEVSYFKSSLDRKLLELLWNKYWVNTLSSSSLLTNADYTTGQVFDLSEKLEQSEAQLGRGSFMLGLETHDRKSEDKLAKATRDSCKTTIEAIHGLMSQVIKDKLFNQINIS
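Detection – fluorescence polarization · System – HEK293T-derived human Csn5 enzyme · Controls – substrate-only high control, full reaction low control · Timing – 90 min, room temperature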
TPT1 inhibitor: C. albicans TPT1 enzyme inhibition; recombinant caTPT1, FP RNA substrate dephosphorylation; inhibition, % at 5 µM; 300,000 tested, 0.81% active;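 active = inhibition above the mean of all tested compounds plus 3 SD, set per screening campaign, cut at about 24% in these data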
HNF4A DNA FP: change in binding of human HNF4 alpha to DNA; HNF4a-FITC DNA binding, fluorescence polarization, 1 h; activity change, % at 10 µM; 360,000 tested, 0.3% active; AID 1224865; in the data active = activity change above about 30%, passing the limit was not always enough
IDE cell activ: boosts human insulin-degrading enzyme activity in HEK cells; P14735; FAbeta-B cleavage, fluorescence polarization; 0% vehicle, 100% cell-free pure enzyme wells; activation, % at 5.96 µM; 340,000 tested, 0.073% active;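 active = activation above the mean of all tested compounds plus 3 SD, set per screening campaign, cut at about 17% in these data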
IDE inh: inhibitors of human insulin-degrading enzyme in cells. 320,000 tested, 0.41% active. inhibition, % at 5.59 µM. HEK cells, FAbetaB cleavage, fluorescence polarization. P14735;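 active = percent inhibition above the average of all tested compounds plus 3 SD, set per screening campaign, cut at about 16% in these data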;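 note: IDE supplied by intact live HEK cells; FP after avidin binding of uncleaved biotin substrate so inhibition keeps polarization high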
TPT1 inh confirm: confirmation of Candida albicans TPT1 inhibitors | shares compounds with TPT1 inhibitor | recombinant caTPT1, fluorescence polarization, RNase T1 coupled | inhibition, % at 5 µM | 2,400 tested, 74% active;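 active = inhibition above the primary screen limit, the mean inhibition of all tested compounds plus 3 SD, cut at about 25% in these data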
RNase T1 counter: blocks Aspergillus oryzae RNase T1, a TPT1 counter-screen; inhibition, % at 5 µM; shares compounds with TPT1 inhibitor; RNase T1 cleavage, fluorescence polarization, 1536-well; 2,400 tested, 83% active; AID 2153;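 active = inhibition above the solvent-only control well mean plus 3 SD, limit set per screening run, cut at about 23% in these data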;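 note: inhibitors block cleavage so intact labeled substrate keeps polarization high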
Target sequence (P00651 whole entry, looked up): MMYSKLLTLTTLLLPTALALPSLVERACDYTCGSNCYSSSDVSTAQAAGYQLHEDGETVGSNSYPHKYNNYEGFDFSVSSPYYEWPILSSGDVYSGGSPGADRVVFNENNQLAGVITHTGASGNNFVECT
A number is an active result.

How did Cn1c(SCC(=O)NCC2CCCO2)nnc1-c1cccc(NC(=O)c2ccccc2F)c1 (stereo not drawn) do in these assays?
CSN deneddyl inh: inactive; TPT1 inhibitor: 31; HNF4A DNA FP: inactive; IDE cell activ: inactive; IDE inh: inactive; TPT1 inh confirm: inactive; RNase T1 counter: inactive

Results for CSc1nsc(/C=C/Nc2ccc(C)cc2)c1C#N ?
CSN deneddyl inh: inactive; TPT1 inhibitor: 31; HNF4A DNA FP: inactive; IDE cell activ: inactive; IDE inh: inactive; TPT1 inh confirm: 50; RNase T1 counter: 59

What do the screens show for `Cc1cccc(C)c1NC(=O)C1(C)CN(S(C)(=O)=O)CC(=O)N1Cc1ccc2c(c1)OCO2` (stereo not drawn)?
CSN deneddyl inh: inactive; HNF4A DNA FP: inactive

Results for COC1=CC(=O)OC(c2ccc(C(F)(F)F)cc2)C1 (stereo not drawn) ?
CSN deneddyl inh: inactive; HNF4A DNA FP: inactive

What do the screens show for `O=C(O)c1cc(-c2ccc(/C=C3/SC(=S)N(Cc4ccccc4)C3=O)o2)ccc1Cl`?
CSN deneddyl inh: inactive; HNF4A DNA FP: inactive; IDE cell activ: inactive

How did Cc1ccc(C)c(NC(=O)CSc2nc3c(c(=O)n2C)SC(C)C3)c1 (stereo not drawn) do in these assays?
CSN deneddyl inh: inactive; TPT1 inhibitor: inactive; HNF4A DNA FP: inactive; IDE cell activ: inactive; IDE inh: inactive

How did CCN(CC(=O)Nc1c(F)cccc1F)C(=O)COc1cccc2c1OC(C)(C)C2 do in these assays?
CSN deneddyl inh: inactive; TPT1 inhibitor: inactive; HNF4A DNA FP: inactive; IDE cell activ: inactive; IDE inh: inactive

Results for N#CC1=C(N)SC(N)=C(C#N)C1Cc1ccccc1 ?
CSN deneddyl inh: inactive; TPT1 inhibitor: 63; HNF4A DNA FP: inactive; IDE cell activ: inactive; IDE inh: inactive; TPT1 inh confirm: 50; RNase T1 counter: 59

What do the screens show for `CCc1nnc(NS(=O)(=O)c2ccc(NC(=O)c3ccc(Cl)cc3)cc2)s1`?
CSN deneddyl inh: inactive; TPT1 inhibitor: inactive; HNF4A DNA FP: inactive; IDE cell activ: inactive; IDE inh: inactive

How did CC(C)NC(=O)CN1CCN(C(c2cc3ccccc3o2)c2nnnn2C(C)(C)C)CC1 (stereo not drawn) do in these assays?
CSN deneddyl inh: inactive; HNF4A DNA FP: inactive

Results for O=C(O)CCCN1C(=O)/C(=C\c2ccc(-c3nc4ccccc4s3)o2)SC1=S ?
CSN deneddyl inh: inactive; TPT1 inhibitor: 30; HNF4A DNA FP: inactive; IDE cell activ: inactive; IDE inh: inactive; TPT1 inh confirm: 48; RNase T1 counter: 75

How did CSc1nsc(/C=C/Nc2ccc(C)c(C)c2)c1C#N do in these assays?
CSN deneddyl inh: inactive; TPT1 inhibitor: 34; HNF4A DNA FP: inactive; IDE cell activ: inactive; IDE inh: inactive; TPT1 inh confirm: 66; RNase T1 counter: 85

Results for O=C1/C(=C/c2ccncc2)SC(=S)N1Cc1ccccc1 ?
CSN deneddyl inh: inactive; TPT1 inhibitor: inactive; HNF4A DNA FP: inactive; IDE cell activ: inactive; IDE inh: inactive

Results for CC(=O)Nc1ccc(NC(=O)C(C)OC(=O)c2cccc(S(=O)(=O)N3CCCCCC3)c2)cc1 (stereo not drawn) ?
CSN deneddyl inh: inactive; TPT1 inhibitor: inactive; HNF4A DNA FP: inactive; IDE cell activ: inactive; IDE inh: inactive

Results for N#CC1=C(N)SC(N)=C(C#N)C1c1cccc(Oc2ccccc2)c1 ?
CSN deneddyl inh: inactive; TPT1 inhibitor: 111; HNF4A DNA FP: inactive; IDE cell activ: inactive; IDE inh: inactive; TPT1 inh confirm: 54; RNase T1 counter: 69

How did CCC(CC)C(=O)N(C)c1c(C)nc2c(OCCC3CCCCC3)cccn12 do in these assays?
CSN deneddyl inh: inactive; HNF4A DNA FP: inactive

What do the screens show for `Cc1ccc(NC(=O)c2noc3c2CCCCC3)cc1`?
CSN deneddyl inh: inactive; TPT1 inhibitor: inactive; HNF4A DNA FP: inactive; IDE cell activ: inactive; IDE inh: inactive

Results for NC(=O)c1ccc(NC(=O)CNC(c2ccccc2)c2ccccc2)cc1 ?
CSN deneddyl inh: inactive; TPT1 inhibitor: inactive; HNF4A DNA FP: inactive; IDE cell activ: inactive; IDE inh: inactive

What do the screens show for `Cc1ccc(C(=O)NCCn2c(N)c(C#N)c3nc4ccccc4nc32)cc1`?
CSN deneddyl inh: inactive; TPT1 inhibitor: 36; HNF4A DNA FP: inactive; IDE cell activ: inactive; IDE inh: inactive; TPT1 inh confirm: 49; RNase T1 counter: 55

What do the screens show for `CC(=O)Nc1ccc(S(=O)(=O)Nc2nc3ccccc3nc2Nc2ccc(O)c(C(=O)O)c2)cc1`?
CSN deneddyl inh: inactive; TPT1 inhibitor: 43; HNF4A DNA FP: inactive; IDE cell activ: inactive; IDE inh: inactive; TPT1 inh confirm: 24; RNase T1 counter: 33

What do the screens show for `COc1ccc(OC)c(/C=C2/Sc3ccccc3C2=O)c1`?
CSN deneddyl inh: inactive; TPT1 inhibitor: 111; HNF4A DNA FP: inactive; IDE cell activ: inactive; IDE inh: inactive; TPT1 inh confirm: 101; RNase T1 counter: 102

How did CCOc1cc(OCC)cc(C(=O)N2CCC[C@H]2C(=O)N2CCC[C@H]2C(=O)N[C@@H](C)c2ccccc2)c1 do in these assays?
CSN deneddyl inh: inactive; HNF4A DNA FP: inactive

Results for CCOC(=O)c1nn(-c2ccc(Cl)cc2Cl)c(=N)c(C#N)c1C ?
TPT1 inhibitor: 95; IDE inh: inactive; TPT1 inh confirm: 81; RNase T1 counter: 87

What do the screens show for `Clc1cccc(Cc2c(C3CCCCC3)nc3c4ccccc4ccn23)c1`?
CSN deneddyl inh: inactive; HNF4A DNA FP: inactive

Results for CCOC(=O)c1ccc(N2CC(O)=C(c3nc4ccccc4c(=O)[nH]3)C2=N)cc1 ?
CSN deneddyl inh: inactive; TPT1 inhibitor: 47; HNF4A DNA FP: inactive; IDE cell activ: inactive; IDE inh: inactive; TPT1 inh confirm: 41; RNase T1 counter: 52

What do the screens show for `CCO/C=C1/C(=O)N(C)C(=O)c2cc(OC)ccc21`?
CSN deneddyl inh: inactive; TPT1 inhibitor: 39; HNF4A DNA FP: inactive; IDE cell activ: inactive; IDE inh: inactive; TPT1 inh confirm: 55; RNase T1 counter: 66

What do the screens show for `Cc1ccc(S(=O)(=O)N2C3CC(c4ccccc4)N(S(=O)(=O)c4cccc(Cl)c4)CC3C(=O)C[C@H]2c2ccccc2)cc1` (stereo partly drawn)?
CSN deneddyl inh: inactive; HNF4A DNA FP: inactive

How did CCCCNC(=O)C1C(c2ccc(C(F)(F)F)cc2)=Nc2ccccc2N1C(=O)c1cccc2ccccc12 (stereo not drawn) do in these assays?
CSN deneddyl inh: inactive; HNF4A DNA FP: inactive

Results for Cc1ccc(N=C2NC(=O)/C(=C/c3cccn3C)S2)cc1C ?
CSN deneddyl inh: inactive; TPT1 inhibitor: inactive; HNF4A DNA FP: inactive; IDE inh: inactive
